A short description of data set [1]: Cell cycle arrest in human Meso2 cells assessed as accumulation at G2/M phase at IC50 after 72 hrs by propidium iodide staining-based FACS-flow cytometry relative to control. It is filed as functional. (Flow cytometry measures light scatter and fluorescence of single cells or particles in a stream.)
Data set [2] can be described thus: (§1) Cytotoxicity against human STO cells assessed as growth inhibition after 72 hrs by MTS assay. Format: functional, cell-based. The method, boiled down:
(§2)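 Log-phase cells, 4500 per well, plated 24 h, then given 0.1–100 μM compound for 72 h; vehicle (DMSO) controls. MTS read-out at 490 nm as % of DMSO-treated cells. IC50 taken graphically from the dose-response curve. Eight replicates; mean ± SD of at least three independent experiments.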

Data set [3] relates to STO. The description is as §1. It is filed as functional, cell-based. In outline: as §2
Data set [4] is described as follows: (§3) Cytotoxicity against human cells Meso2 assessed as growth inhibition after 72 hrs by MTS assay. It is filed as functional, cell-based. The following applies: Meso2, 72 h. In outline:
as §2
In general terms: Tetrazolium assays rely on reduction of a dye to a coloured formazan, in cell work by metabolically active cells.

For the next data set, the species on record is Homo sapiens. The description is as §3. It is filed as functional, cell-based. In outline:
as §2

A short description of data set [5]: Cytotoxicity against human W138 cells assessed as growth inhibition after 72 hrs by MTS assay. The following applies: WI-38, 72 h. Format: cell-based. In outline: as §2
Data set [6] can be described thus: Antitumor activity against human STO cells xenografted in athymic nude mouse assessed as tumor volume inhibition at 25 mg/kg, ip qd for 4 to 5 days per week for 3 weeks measured on day 17 post dose. The conditions noted are these: route intraperitoneal. It is filed as functional. In outline:
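Female athymic Swiss nude mice, 8-10 weeks old; 10⁷ exponentially growing STO cells injected s.c. into right flank. Dosing i.p. qdx4-5/wx3w, starting the day after cell injection. Tumor volume = d²xD/2. TVI% = 100-(mean TV treated/mean TV control x 100), read 17 days after end of treatment (day 35). Two-tailed Student's t test.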
On the technique in general: In xenograft studies the graft and the host belong to different species.

The nature of data set [7]: Cell cycle arrest in human STO cells assessed as accumulation at G2/M phase at IC50 after 72 hrs by propidium iodide staining-based FACS-flow cytometry relative to control. It is filed as functional.
Data set [8] relates to Mus musculus. As to the kind of experiment: Toxicity in athymic nude mouse xenografted with human STO cells assessed as body weight loss at 25 mg/kg, ip qd for 4 to 5 days per week for 35 days measured on day 17 post dose. Format: organism-based. Also noted: dose 25 mg/kg, route intraperitoneal. The following applies: in vivo, in the assay text read “for 3 weeks measured on day 35” for “for 35 days measured on day 17 post dose”. In outline:
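Female athymic Swiss nude mice bearing s.c. STO flank xenografts (10⁷ cells). Dosing i.p. qdx4-5/wx3w, starting the day after cell injection. Toxicity recorded as % body weight loss and lethal toxicity. Deaths in treated mice before the first control death were counted as toxic.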

Data set [9] has as its system Mus musculus. As to the kind of experiment: Toxicity in athymic nude mouse xenografted with human STO cells assessed as mortality at 25 mg/kg, ip qd for 4 to 5 days per week for 3 weeks measured on day 17 post dose. The conditions noted are these: in vivo. Also noted: dose 25 mg/kg, route intraperitoneal. Format: organism-based. The method, boiled down:
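Female athymic Swiss nude mice, 8-10 weeks old, given 10⁷ exponentially growing STO cells s.c. in the right flank. Dosing i.p. qdx4-5/wx3w, starting the day after cell injection. Toxicity was scored as body weight loss and lethal toxicity, reported as toxic deaths per treated group (n=8). Deaths in treated mice before the first control death were counted as toxic.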

For data set [10], the target named is Cyclin-dependent kinase 1/cyclin B1 (Homo sapiens, UniProt P06493). As to the kind of experiment: Inhibition of human recombinant CDK1/cyclin B after 30 mins by fluorescence assay. It is filed as protein-complex assay. In outline:
(§4)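 Recombinant kinases (CDK1/cyclin B; GSK3β) in Omnia fluorescence assay with peptide substrate, ATP and DTT in kinase buffer, run 30 min at 30°C. Compound range 0.05-50 μM. Fluorescence read at ex 360/em 485 nm. IC50 taken graphically; mean ± SD of three independent experiments.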

The target of data set [11] is Glycogen synthase kinase-3 beta (Homo sapiens, UniProt P49841). As to the kind of experiment: Inhibition of human GSK-3 beta after 30 mins by fluorescence assay. The method, boiled down: as §4
Data set [12] has as its target Cyclin-dependent kinase 1/cyclin B1 (Homo sapiens) (UniProt P06493+P14635). As to the kind of experiment: Inhibition of CDK1/cyclin B in human STO cells using histone H1 as substrate assessed as histone H1 phosphorylation preincubated at IC50 by immunoprecipitate-based densitometric analysis. It is filed as cell-based. The following applies: TDE = time-dependent effect. The method, boiled down: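 STO cells exposed at IC50 for 24, 48 and 72 h, with DMSO controls. Lysates immunoprecipitated with anti-cyclin B1, 4 h at 4°C. Precipitates incubated 20 min at 30°C with 3 μg histone H1, MgCl₂, cold ATP and [γ32P]ATP, pH 7.5. Products run on 12% SDS gel and quantified by densitometry as % of DMSO control.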

For data set [13], the system named is STO. As to the kind of experiment: Induction of apoptosis in human STO cells assessed as inhibition of survivin phosphorylation at Thr34 at IC50 by Western blotting analysis. Format: functional, cell-based.
The subject of data set [14] is Meso2. As to the kind of experiment: Induction of apoptosis in human Meso2 cells assessed as DNA fragmentation at IC50 by fluorescence microscopy relative to control. It is filed as functional, cell-based. The conditions noted are these: TDE = time-dependent effect.
Data set [15] relates to STO. As to the kind of experiment: Induction of apoptosis in human STO cells assessed as DNA fragmentation at IC50 by fluorescence microscopy relative to control. It is filed as functional, cell-based. The following applies: TDE = time-dependent effect.
For data set [16], the system named is Meso2. As to the kind of experiment: Induction of apoptosis in human Meso2 cells assessed as chromatin condensation at IC50 by fluorescence microscopy relative to control. Format: functional, cell-based. The following applies: TDE = time-dependent effect.
Data set [17] deals with STO. As to the kind of experiment: Induction of apoptosis in human STO cells assessed as chromatin condensation at IC50 by fluorescence microscopy relative to control. The conditions noted are these: TDE = time-dependent effect. It is filed as functional, cell-based.
The nature of data set [18]: Cell cycle arrest in human Meso2 cells assessed as increase in sub-G1 phase accumulation at IC50 after 72 hrs by propidium iodide staining-based FACS-flow cytometry relative to control. Format: functional.
A short description of data set [19]: Cell cycle arrest in human STO cells assessed as increase in sub-G1 phase accumulation at IC50 after 72 hrs by propidium iodide staining-based FACS-flow cytometry relative to control. It is filed as functional.
Data set [20] can be described thus: Cell cycle arrest in human Meso2 cells assessed as reduction of cells at G1 phase at IC50 after 48 to 72 hrs by propidium iodide staining-based FACS-flow cytometry relative to control. Format: functional.
The nature of data set [21]: Cell cycle arrest in human STO cells assessed as reduction of cells at G1 phase at IC50 after 48 to 72 hrs by propidium iodide staining-based FACS-flow cytometry relative to control. Format: functional.
Data set [22] can be described thus: Cell cycle arrest in human Meso2 cells assessed as accumulation at G2/M phase at IC50 after 48 hrs by propidium iodide staining-based FACS-flow cytometry relative to control. It is filed as functional.
A short description of data set [23]: Cell cycle arrest in human STO cells assessed as accumulation at G2/M phase at IC50 after 48 hrs by propidium iodide staining-based FACS-flow cytometry relative to control. It is filed as functional.
For data set [24], the system named is Meso2. As to the kind of experiment: Induction of apoptosis in human Meso2 cells assessed as increase in caspase 3 activation at 12 to 24 […] hrs by DEVD-pNA substrate-based spectrofluorometric analysis relative to control. It is filed as functional, cell-based.
For data set [25], the system named is STO. As to the kind of experiment: Induction of apoptosis in human STO cells assessed as increase in caspase 3 activation at 3 to 6 nM hrs by DEVD-pNA substrate-based spectrofluorometric analysis relative to control. Format: functional, cell-based.
Data set [26] is described as follows: Induction of apoptosis in human Meso2 cells assessed as increase in caspase 3 activation at IC80 after 72 hrs by DEVD-pNA substrate-based spectrofluorometric analysis relative to control. It is filed as functional. In outline: (§5)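 Cells exposed 72 h at IC80, with 1% (v/v) DMSO controls. Caspase-9 activity read as LEHD-pNA cleavage and caspase-3 as DEVD-pNA cleavage, by spectrofluorometry (ex 380 nm/em 460 nm), reported as rfu. Mean ± SD of at least three experiments.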

Data set [27] in a line: Induction of apoptosis in human Meso2 cells assessed as increase in caspase 9 activation at IC80 after 72 hrs by LEHD-pNA substrate-based spectrofluorometric analysis relative to control. It is filed as functional. In outline:
as §5

The nature of data set [28]: Induction of apoptosis in human STO cells assessed as increase in caspase 3 activation at IC80 after 72 hrs by DEVD-pNA substrate-based spectrofluorometric analysis relative to control. It is filed as functional. In outline:
as §5

A short description of data set [29]: Induction of apoptosis in human STO cells assessed as increase in caspase 9 activation at IC80 after 72 hrs by LEHD-pNA substrate-based spectrofluorometric analysis relative to control. It is filed as functional. In outline: as §5

Calls of active or inactive are those of the source. The calls are words filed in the database; no cut-off is given here.

A word on the IC50: it is the point on the concentration scale where inhibition reaches its midpoint. A word on the inhibition in vivo: it is how much of the control response was suppressed.

Chain of Cyclin-dependent kinase 1/cyclin B1 (Homo sapiens) (P06493 whole entry, looked up): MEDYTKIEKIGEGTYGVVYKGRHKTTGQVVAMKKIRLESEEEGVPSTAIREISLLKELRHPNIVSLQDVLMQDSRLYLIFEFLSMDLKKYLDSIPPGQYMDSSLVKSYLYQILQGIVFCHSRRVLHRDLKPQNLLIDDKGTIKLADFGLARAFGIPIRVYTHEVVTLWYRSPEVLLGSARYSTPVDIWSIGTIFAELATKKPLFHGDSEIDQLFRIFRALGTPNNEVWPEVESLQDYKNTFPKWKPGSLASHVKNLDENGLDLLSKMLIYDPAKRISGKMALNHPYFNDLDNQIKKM
Chain of Cyclin-dependent kinase 1/cyclin B1 (Homo sapiens) (P14635 whole entry, looked up): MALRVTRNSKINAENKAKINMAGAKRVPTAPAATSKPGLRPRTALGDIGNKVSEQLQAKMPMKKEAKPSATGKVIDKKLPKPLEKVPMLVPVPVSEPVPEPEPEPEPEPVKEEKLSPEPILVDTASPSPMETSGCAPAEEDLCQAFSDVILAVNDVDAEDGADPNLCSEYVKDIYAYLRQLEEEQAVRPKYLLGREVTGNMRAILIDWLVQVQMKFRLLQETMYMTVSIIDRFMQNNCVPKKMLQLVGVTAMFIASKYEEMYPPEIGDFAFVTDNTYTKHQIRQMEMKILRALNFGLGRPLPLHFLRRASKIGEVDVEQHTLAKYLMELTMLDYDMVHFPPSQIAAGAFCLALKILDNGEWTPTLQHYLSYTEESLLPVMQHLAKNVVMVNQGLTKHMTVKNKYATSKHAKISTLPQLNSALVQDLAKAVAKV
Chain of Cyclin-dependent kinase 1/cyclin B1 (P06493 whole entry): as the sequence (P06493 whole entry, looked up) above
Chain of Cyclin-dependent kinase 1/cyclin B1 (P14635 whole entry, further chain): as the sequence (P14635 whole entry, looked up) above
Chain of Glycogen synthase kinase-3 beta (P49841 whole entry): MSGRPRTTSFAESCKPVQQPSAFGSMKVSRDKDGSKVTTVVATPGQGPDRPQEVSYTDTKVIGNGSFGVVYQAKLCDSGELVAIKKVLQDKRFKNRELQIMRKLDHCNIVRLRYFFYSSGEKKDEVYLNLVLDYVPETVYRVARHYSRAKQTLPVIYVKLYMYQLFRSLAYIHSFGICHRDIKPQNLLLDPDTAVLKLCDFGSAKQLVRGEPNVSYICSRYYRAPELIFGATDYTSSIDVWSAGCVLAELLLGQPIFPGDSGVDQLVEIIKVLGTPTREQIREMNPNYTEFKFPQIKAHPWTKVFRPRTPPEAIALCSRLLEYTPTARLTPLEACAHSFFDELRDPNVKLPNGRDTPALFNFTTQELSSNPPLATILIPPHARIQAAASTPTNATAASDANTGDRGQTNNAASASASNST

As for `Cn1cc(-c2nc(-c3c[nH]c4ncccc34)cs2)c2cc(F)ccc21`, the Activity in [1] was 41.9%; in data set [7], 41.9%; in the data set with Mus musculus [8], 4%; in the data set on Mus musculus [9], “Non-toxic”; in the data set with Meso2 [14], “tde”; in the data set on STO [15] it was “tde”. Moreover, the Activity result was “tde” in the data set with Meso2 [16]; “tde” with STO [17]; 28.6% in [18]; 27.6% in [19]; 33.3% in data set [22]; 33.3% in [23]. Moreover, the IC50 in data set [2] is 0.49 µM; in data set [4] it was 25.1 µM; in data set [5], above 100 µM; in data set [10], 0.89 µM; in [11], 42.2 µM. For the same compound, the inhibition entry in the data set with STO [3] is “Dose-dependent effect”; in the data set filed under Homo sapiens it was “Dose-dependent effect”; in data set [12] it was “tde”. For the same compound, the inhibition in vivo at 25 mg/kg in data set [6] worked out at 73%. Besides, the inhibition result in the data set with STO [13] was “Active”. In addition, the outcome in data set [20] and in [21] was Active.
`Cn1cc(-c2nc(-c3cn(C)c4ncccc34)cs2)c2ccccc21`: the IC50 is 0.61 µM in [2], 16.8 µM in data set [4] and 18.8 µM in data set [5]. For the same compound, the inhibition result in the data set with STO [3] and in the data set filed under Homo sapiens was “Dose-dependent effect” in each case.
`Cn1cc(-c2csc(-c3c[nH]c4ccc(F)cc34)n2)c2cccnc21`: the IC50 worked out at 0.54 µM in [2], 13.3 µM in data set [4] and 15.4 µM in data set [5]. Also, the inhibition entry with STO [3] and in the data set listed under Homo sapiens was “Dose-dependent effect” throughout.
For `CC(=O)O[C@H]1C(=O)[C@@]2(C)[C@H]([C@H](OC(=O)c3ccccc3)[C@]3(O)C[C@H](OC(=O)[C@H](O)[C@@H](NC(=O)c4ccccc4)c4ccccc4)C(C)=C1C3(C)C)[C@]1(OC(C)=O)CO[C@@H]1C[C@@H]2O`, the outcome with Meso2 [24] and in the data set with STO [25] was Active.
`Cn1cc(-c2nc(-c3cn(C)c4ncccc34)cs2)c2cc(F)ccc21`: the Activity in data set [1] is 41.9%; in data set [7], 41.9%; in the data set on Mus musculus [8] it was 7%; in the data set on Mus musculus [9], “Non-toxic”; in the data set on Meso2 [14] it was “tde”; in the data set on STO [15], “tde”. For the same compound, the Activity entry in the data set with Meso2 [16] is “tde”; with STO [17], “tde”; in data set [18], 27.9%; in data set [19], 26.5%; in [22], 33.3%; in [23], 33.3%. Further, the IC50 was 0.43 µM in data set [2]; 4.85 µM in [4]; above 100 µM in data set [5]; 0.86 µM in data set [10]; 35.7 µM in data set [11]. Also, the inhibition entry with STO [3] is “Dose-dependent effect”; in the data set listed under Homo sapiens, “Dose-dependent effect”; in [12], “tde”. Further, the inhibition in vivo at 25 mg/kg in data set [6] was found to be 58%. Moreover, the inhibition result in the data set with STO [13] is “Active”. Also, the “fold change (FC)” value in data set [26] turned out to be 7.8; in data set [27], 11.9; in data set [28] it was 10; in [29] it was 12. Moreover, the outcome in [20] and in data set [21] was Active.

Values taken from ChEMBL document CHEMBL2434964, “Novel 1H-pyrrolo[2,3-b]pyridine derivative nortopsentin analogues: synthesis and antitumor activity in peritoneal mesothelioma experimental models” (J Med Chem, 2013).
